Active and inactive are the calls of the source. No cut-off for these calls is given here.
How the values were obtained:
[1] = system: Rattus norvegicus; assay: Hypotensive activity in anaesthetized albino rat assessed as change in systolic arterial blood pressure at 5 mg/kg, ip up to 60 mins; assay type: functional, organism-based; design: dose 5 mg/kg
How it was run: (§1)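 Male adult albino rats (groups of 6) anaesthetised with urethane 1.75–2.0 g/Kg i.p. Test agent given i.p. at 5 mg/Kg, dissolved in tween 80 and diluted 1:3 with distilled water. A solvent-treated group served as control. Arterial pressure was recorded via a cannula and pressure transducer on a chart oscillograph at 5, 15, 30 and 60 min. Statistics by one-way ANOVA or unpaired t test.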

[2] = system: Rattus norvegicus; assay: Hypotensive activity in anaesthetized albino rat assessed as change in diastolic arterial blood pressure at 5 mg/kg, ip up to 60 mins; assay type: functional, organism-based; design: dose 5 mg/kg; how it was run: as §1
[3] = system: Rattus norvegicus; assay: Hypotensive activity in anaesthetized albino rat assessed as change in systolic arterial blood pressure at 5 mg/kg, ip after 5 mins relative to control; assay type: functional; details: route intraperitoneal; how it was run: as §1
[4] = system: Rattus norvegicus; assay: Toxicity in anaesthetized albino rat assessed as change in heart rate at 60 mg/kg, ip after 5 mins relative to control; assay type: organism-based; design: dose 60 mg/kg, route intraperitoneal; details: in vivo
[5] = system: Rattus norvegicus; assay: Hypotensive activity in anaesthetized albino rat assessed as reduction of adrenaline-induced increase in diastolic arterial blood pressure at 3 ug/kg, iv administered 30 mins before adrenaline challenge measured after 30 mins relative to control; assay type: functional; design: scale not given: the % may be the effect or the level left
How it was run: (§2)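 Anaesthetised male albino rats (urethane 1.75–2.0 g/Kg i.p.; n=6 per group). Adrenaline (3/Kg i.v.) pressor response was recorded alone, 30 min before i.p. injection of the test agent (5 mg/Kg in tween 80/water). The adrenaline challenge was repeated 30 min and 1 h after dosing. Systolic and diastolic pressure were recorded via a cannulated artery and transducer.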

[6] = system: Rattus norvegicus; assay: Hypotensive activity in anaesthetized albino rat assessed as change in diastolic arterial blood pressure at 60 mg/kg, ip after 5 mins relative to control; assay type: functional; details: route intraperitoneal
[7] = system: Rattus norvegicus; assay: Hypotensive activity in anaesthetized albino rat assessed as change in diastolic arterial blood pressure at 5 mg/kg, ip after 15 mins relative to control; details: route intraperitoneal
[8] = system: Rattus norvegicus; assay: Hypotensive activity in anaesthetized albino rat assessed as reduction of adrenaline-induced increase in systolic arterial blood pressure at […], iv administered 30 mins before adrenaline challenge measured after 30 mins relative to control; assay type: functional; design: scale not given: the % may be the effect or the level left; how it was run: as §2
[9] = system: Rattus norvegicus; assay: Hypotensive activity in anaesthetized albino rat assessed as reduction of adrenaline-induced increase in systolic arterial blood pressure at 3 ug/kg, iv administered 30 mins before adrenaline challenge measured after 1 hr relative to control; assay type: functional; design: scale not given: the % may be the effect or the level left; how it was run: as §2
[10] = system: Rattus norvegicus; assay: Hypotensive activity in anaesthetized albino rat assessed as change in systolic arterial blood pressure at 5 mg/kg, ip after 60 mins relative to control; details: route intraperitoneal
[11] = system: Rattus norvegicus; assay: Toxicity in anaesthetized albino rat assessed as change in heart rate at 5 mg/kg, ip after 5 mins relative to control; assay type: organism-based; design: dose 5 mg/kg, route intraperitoneal; details: in vivo
How it was run: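 Urethane-anaesthetised (1.75–2.0 g/Kg i.p.) male albino rats, 6 per group, received 5 mg/Kg i.p. in tween 80/distilled water (1:3); solvent-treated controls. Heart rate was taken from a lead II ECG at 5 min after injection (also 15, 30, 60 min). Analysed by ANOVA or unpaired t test.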

[12] = system: Rattus norvegicus; assay: Hypotensive activity in anaesthetized albino rat assessed as reduction of adrenaline-induced increase in diastolic arterial blood pressure at 3 ug/kg, iv administered 30 mins before adrenaline challenge measured after 1 hr relative to control; assay type: functional; design: scale not given: the % may be the effect or the level left; how it was run: as §2
[13] = system: Rattus norvegicus; assay: Toxicity in anaesthetized albino rat assessed as change in heart rate at 30 mg/kg, ip after 5 mins relative to control; assay type: organism-based; design: dose 30 mg/kg, route intraperitoneal; details: in vivo
[14] = system: Rattus norvegicus; assay: Toxicity in anaesthetized albino rat assessed as change in heart rate at 15 mg/kg, ip after 5 mins relative to control; assay type: organism-based; design: dose 15 mg/kg, route intraperitoneal; details: in vivo
[15] = system: Rattus norvegicus; assay: Hypotensive activity in anaesthetized albino rat assessed as change in diastolic arterial blood pressure at 5 mg/kg, ip after 5 mins relative to control; assay type: functional; details: route intraperitoneal; how it was run: as §1
[16] = system: Rattus norvegicus; assay: Hypotensive activity in anaesthetized albino rat assessed as change in systolic arterial blood pressure at 5 mg/kg, ip after 15 mins relative to control; details: route intraperitoneal
[17] = system: Rattus norvegicus; assay: Hypotensive activity in anaesthetized albino rat assessed as change in diastolic arterial blood pressure at 5 mg/kg, ip after 30 mins relative to control; details: route intraperitoneal
[18] = system: Rattus norvegicus; assay: Hypotensive activity in anaesthetized albino rat assessed as change in diastolic arterial blood pressure at 5 mg/kg, ip; details: TDE = time-dependent effect
[19] = system: Rattus norvegicus; assay: Hypotensive activity in anaesthetized albino rat assessed as change in systolic arterial blood pressure at 15 mg/kg, ip; assay type: functional, organism-based; design: dose 15 mg/kg; details: TDE = time-dependent effect

CC1(C)CC(=O)C2=C(C1)N(c1ccc(Cl)cc1)CN(c1ccc(OCC(=O)N/N=C/c3ccc(Cl)cc3Cl)cc1)C2
Activity [1]: inactive | Activity [2]: inactive

CC1(C)CC(=O)C2=C(C1)N(c1ccc(Cl)cc1)CN(c1ccc(OCC(=O)N/N=C/c3ccc(Cl)cc3)cc1)C2
Activity [1]: inactive | Activity [2]: inactive

CC1(C)CC(=O)C2=C(C1)N(c1ccc(Cl)cc1)CN(c1ccc(Br)cc1)C2
Activity [1]: inactive | Activity [2]: inactive

CC1(C)CC(=O)C2=C(C1)N(c1ccc(Cl)cc1)CN(c1ccc(F)cc1)C2
Activity [1]: inactive | Activity [2]: inactive

Cc1ccc(/C=N/NC(=O)COc2ccc(N3CC4=C(CC(C)(C)CC4=O)N(c4ccc(Cl)cc4)C3)cc2)cc1
Activity [3]: -17.8% | Activity [4]: -6.3% | Activity [5]: -19% | Activity [6]: -37.5% | Activity [7]: -25% | Activity [8]: -11% | Activity [9]: -22% | Activity [10]: -39.3% | Activity [11]: -2% | Activity [12]: -28.5% | Activity [13]: -6.3% | Activity [14]: -5% | Activity [15]: -25% | Activity [16]: -21.4% | Activity [17]: -29.16%

CC1(C)CC(=O)C2=C(C1)N(c1ccc(Cl)cc1)CN(c1ccc(OCC(=O)NN)cc1)C2
Activity [1]: inactive | Activity [2]: inactive

CC1(C)CC(=O)C2=C(C1)N(c1ccc(Cl)cc1)CN(c1ccc(OCC(=O)N/N=C/c3ccc([N+](=O)[O-])cc3)cc1)C2
Activity [3]: -13% | Activity [4]: -6.2% | Activity [5]: -9% | Activity [6]: -31.25% | Activity [7]: -25% | Activity [8]: -10% | Activity [9]: -5% | Activity [10]: -26.5% | Activity [11]: 0% | Activity [12]: -9% | Activity [13]: -2.1% | Activity [14]: -2.1% | Activity [15]: -12.5% | Activity [16]: -17% | Activity [17]: -31.25%

COc1cccc(/C=N/NC(=O)COc2ccc(N3CC4=C(CC(C)(C)CC4=O)N(c4ccc(Cl)cc4)C3)cc2)c1
Activity [1]: inactive | Activity [2]: inactive

COc1cc2nc(N3CCN(C(=O)c4ccco4)CC3)nc(N)c2cc1OC [PRAZOSIN]
Activity [3]: -20.8% | Activity [4]: -5.1% | Activity [5]: -8% | Activity [6]: -38.8% | Activity [7]: -22.22% | Activity [8]: -11% | Activity [9]: 0% | Activity [10]: -33.3% | Activity [11]: 30% | Activity [12]: 0% | Activity [13]: 16% | Activity [14]: 26% | Activity [15]: -22.22% | Activity [16]: -29.2% | Activity [17]: -27.7%

CCOC(=O)COc1ccc(N2CC3=C(CC(C)(C)CC3=O)N(c3ccc(Cl)cc3)C2)cc1
Activity [1]: inactive | Activity [2]: inactive

CC1(C)CC(=O)C2=C(C1)N(c1ccc(Cl)cc1)CN(c1ccc(OCC(=O)N/N=C/c3cccc(Br)c3)cc1)C2
Activity [1]: inactive | Activity [2]: inactive

CC1(C)CC(=O)C2=C(C1)N(c1ccc(Cl)cc1)CN(c1ccc(Cl)cc1)C2
Activity [3]: 17.8% | Activity [4]: 6% | Activity [18]: tde | Activity [6]: 28% | Activity [7]: 25% | Activity [19]: tde | Activity [10]: 32.4% | Activity [11]: 0% | Activity [13]: 6% | Activity [14]: 0% | Activity [15]: 18.2% | Activity [16]: 23% | Activity [17]: 28%

CC1(C)CC(=O)C2=C(C1)N(c1ccc(Cl)cc1)CN(c1ccccc1)C2
Activity [3]: 0% | Activity [4]: 12% | Activity [5]: -9% | Activity [18]: tde | Activity [6]: -7.7% | Activity [7]: 0% | Activity [19]: tde | Activity [8]: -7% | Activity [9]: 0% | Activity [10]: -6% | Activity [11]: 0% | Activity [12]: 0% | Activity [13]: 6.25% | Activity [14]: 0% | Activity [15]: 0% | Activity [16]: 0% | Activity [17]: -7.7%

Cc1ccc(N2CC3=C(CC(C)(C)CC3=O)N(c3ccc(Cl)cc3)C2)cc1
Activity [3]: 0% | Activity [4]: 0% | Activity [5]: -8% | Activity [18]: tde | Activity [6]: -18.7% | Activity [7]: 0% | Activity [19]: tde | Activity [8]: -11% | Activity [9]: 0% | Activity [10]: -6% | Activity [11]: 0% | Activity [12]: 0% | Activity [13]: 0% | Activity [14]: 0% | Activity [15]: 0% | Activity [16]: 0% | Activity [17]: -6.25%

CC1(C)CC(=O)C2=C(C1)N(c1ccc(Cl)cc1)CN(c1ccc(OCC(=O)N/N=C/c3ccccc3Cl)cc1)C2
Activity [1]: inactive | Activity [2]: inactive

CC1(C)CC(=O)C2=C(C1)N(c1ccc(Cl)cc1)CN(c1ccccc1F)C2
Activity [1]: inactive | Activity [2]: inactive

CC1(C)CC(=O)C2=C(C1)N(c1ccc(Cl)cc1)CN(c1ccc(OCC(=O)N/N=C/c3ccccc3)cc1)C2
Activity [3]: -19% | Activity [4]: 0% | Activity [5]: -6% | Activity [6]: -20% | Activity [7]: -10% | Activity [8]: -7% | Activity [9]: -7% | Activity [10]: -13% | Activity [11]: 0% | Activity [12]: -7% | Activity [13]: 0% | Activity [14]: -4% | Activity [15]: -10% | Activity [16]: -13% | Activity [17]: -15%

CC1(C)CC(=O)C2=C(C1)N(c1ccc(Cl)cc1)CN(c1ccc(OCC(=O)N/N=C/c3cccc([N+](=O)[O-])c3)cc1)C2
Activity [1]: inactive | Activity [2]: inactive

COc1ccc(/C=N/NC(=O)COc2ccc(N3CC4=C(CC(C)(C)CC4=O)N(c4ccc(Cl)cc4)C3)cc2)cc1
Activity [1]: inactive | Activity [2]: inactive

CC1(C)CC(=O)C2=C(C1)N(c1ccc(Cl)cc1)CN(c1ccc(O)cc1)C2
Activity [3]: 0% | Activity [5]: 10% | Activity [6]: -5% | Activity [7]: 0% | Activity [8]: 17% | Activity [9]: 17% | Activity [10]: -3% | Activity [11]: 0% | Activity [12]: 16% | Activity [13]: 0% | Activity [14]: 0% | Activity [15]: 0% | Activity [16]: 0% | Activity [17]: 0%

CC1(C)CC(=O)C2=C(C1)N(c1ccc(Cl)cc1)CN(c1ccc(OCC(=O)N/N=C/c3ccc(Br)cc3)cc1)C2
Activity [1]: inactive | Activity [2]: inactive
